Screening data: PubChem BioAssay, several laboratories
CAL PDZ FP-1: blocks peptide binding to human CAL PDZ domain; Q9HD26; purified CAL PDZ, TMR-peptide fluorescence polarization, 1 h; inhibition, % at 20 µM; 0.02% of 330,000 active; AID 504414;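 active = highest replicate inhibition of at least 40%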
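Assay system – tagged CAL PDZ protein CerCALP, purified · Timing – 1 h at RT · Compound – single point, 20 µM · Measured by – fluorescence polarization from S- and P-plane intensities, G-factor corrected · Evaluation – inhibition from polarization loss · Probe or stimulus – TMR reporter peptide T*-PRC34 · Buffer or medium – pH 7.4 phosphate-saline buffer, reducing agent, detergent, IgG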
ATG4B inhibitor: blocks human ATG4B protease cleavage of LC3 substrate; ATG4B cleavage of LC3-PLA2, NBD-HPC fluorescence, 1 h; 0.51% of 340,000 active; Q9Y4P1; inhibition, % at 8.33 µM; in the data active = inhibition above about 40%
Target sequence (Q9Y4P1 whole entry, looked up): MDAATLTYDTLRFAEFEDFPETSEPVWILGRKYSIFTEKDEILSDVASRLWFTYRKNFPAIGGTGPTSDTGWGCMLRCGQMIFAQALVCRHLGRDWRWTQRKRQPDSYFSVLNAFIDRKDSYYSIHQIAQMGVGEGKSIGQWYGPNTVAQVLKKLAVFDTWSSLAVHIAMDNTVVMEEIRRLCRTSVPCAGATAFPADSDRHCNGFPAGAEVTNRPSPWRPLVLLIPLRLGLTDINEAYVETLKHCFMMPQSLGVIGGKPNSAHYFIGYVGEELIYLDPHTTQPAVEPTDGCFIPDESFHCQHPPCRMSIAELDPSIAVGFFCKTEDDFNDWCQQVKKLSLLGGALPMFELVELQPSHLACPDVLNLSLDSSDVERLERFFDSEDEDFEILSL
SR-BI uptake up: activators of SR-BI mediated HDL lipid uptake; CHO ldlA[mSR-BI] cells, DiI-HDL uptake fluorescence, 3 h; 100 = double the neutral-control signal; activation, % at 12.5 µM; 0.096% of 320,000 active;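 active = mean replicate activation of at least 60% and every replicate at or above 60%; inconclusive = mean or all-replicate condition met, but not both; inactive = mean below 60% and not all replicates reaching 60%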
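Test system: SR-BI-overexpressing, LDLR-lacking CHO cells. Measured by: DiI fluorescence, bottom read. Medium: Ham's F12 with 0.5% BSA, HEPES 25 mM, pH 7.4. Timing: 3 h uptake period with compound, 37 °C.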
CAL PDZ FP-2: CAL PDZ (human) peptide binding inhibition. Q9HD26. 0.92% of 300,000 active. purified CAL PDZ, TMR-peptide fluorescence polarization, 1 h. AID 602252. inhibition, % at 24.9 µM;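 active = mean inhibition of at least 30% with at least half of replicates also reaching 30%; inconclusive = no clear call, values can overlap the other calls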
SR-BI HDL uptake: mouse SR-BI HDL lipid transfer inhibition | 0.96% of 320,000 active | AID 488896 | Q61009 | ldlA[mSR-BI] CHO cells, DiI-HDL uptake fluorescence, 3 h | inhibition, % at 12.5 µM;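 active = mean replicate inhibition of at least 70% and a set share of replicates each scoring 70 or more; inconclusive = meets just one of the two criteria; inactive = fails both criteria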
Numbers stand for hits; - = inactive; ? = inconclusive; . = no result shown; + = active, no number. A selection: hits, their analogues and other compounds. The true share with any hit is near 2.3%.

SMILES	CAL PDZ FP-1	ATG4B inhibitor	SR-BI uptake up	CAL PDZ FP-2	SR-BI HDL uptake
O/N=C/c1ccc2ccccc2n1	-	-	81.6	.	-
O=C(NNC(=O)c1cc(Cl)ccc1O)c1cccs1	-	-	-	-	89
Cc1cc(=O)oc2c(C)c(OCC(=O)N3CCN(c4ccccc4)CC3)ccc12	-	-	-	-	-
O=C(CCc1ccccc1)NNC(=S)NC(=O)c1ccccc1	-	-	-	-	-
CCOC(=O)C(C)Oc1c(C(=O)OC)sc2ncccc12 (stereo not given)	-	-	-	-	-
CCOc1ccc(C(=O)NCC(=O)Nc2ccc3c(c2)OCO3)cc1OCC	-	-	-	-	-
COc1ccc(C(=O)Nc2nc3cc4c(cc3s2)OCO4)c(OC)c1	-	-	-	-	-
O=C(NNC1=C(C(=O)C(F)(F)F)CCC1)c1ccc(Br)cc1	-	-	-	-	105
CC(C)n1c(=S)[nH]c2c1c(=O)[nH]c(=O)n2C	-	-	-	43.3	-
O=C(CN1CCc2cc3c(cc2C1)OCCCO3)Nc1cccc(Br)c1	-	-	-	-	-
COc1ccc2c(C)nc(Nc3nc(-c4ccccc4)cc(=O)[nH]3)nc2c1	-	-	-	-	78
CCOC(=O)C1=C(Nc2ccccc2)CC(C)(O)C(C(=O)OCC)C1c1ccccc1 (stereo not given)	-	-	64	-	-
COc1ccc(OC)c(CCNC(=O)C(=O)Nc2ccc3nc4n(c(=O)c3c2)CCCCC4)c1	-	-	-	-	77
CCCN(CCC)C1=CC(=[N+]2CCCC2)CC(C)(C)C1	-	-	83	-	-
COc1ccc(N(CC(=O)NCc2ccc(C)cc2)S(=O)(=O)c2c(C)[nH]c(=O)[nH]c2=O)cc1	-	-	-	-	-
Clc1ccc(/C=N/c2c(-c3ccc(Cl)cc3)nc3n2CCS3)cc1	-	-	-	-	89
COc1cc(/C=N/NC(=O)c2ccc(-c3ccccc3)cc2)cc(OC)c1OC	-	-	-	-	-
CC(=O)N1CCSc2ccc(S(=O)(=O)Nc3ccc(C)cc3)cc21	-	-	-	-	-
Cc1ccc(C(=O)N/C(=C\c2ccc(-c3cccc([N+](=O)[O-])c3)o2)C(=O)NCCCN2CCOCC2)cc1	-	-	-	-	78
COc1ccc(COc2cc(-c3cccc(OC)c3)nc3ccc(NC(=O)c4ccc(C)cc4)cc23)cc1	-	-	-	-	71.8
O=C(O)c1ccc(N=C2NC(=O)C(CO)(CO)S2)cc1	-	-	-	-	-
COc1cc(C(=O)NCCc2c[nH]c3ccccc23)ccc1OCc1c(C)noc1C	-	-	-	-	83
Oc1ccc(C2Nc3cccc4cccc(c34)N2)c(O)c1	-	-	-	-	91
CC(=O)c1cccc(NS(=O)(=O)c2ccc(NC(=O)N3CCCCC3)cc2)c1	-	-	-	121	-
COc1cccc(-c2nc(-c3ccc(NC(=O)Cc4ccccc4OC)cc3)no2)c1	-	-	-	-	78.3
SMILES	CAL PDZ FP-1	ATG4B inhibitor	SR-BI uptake up	CAL PDZ FP-2	SR-BI HDL uptake
Cn1c(/C=C/c2ccc(Cl)cc2)c([N+](=O)[O-])c(=O)n(C)c1=O	-	-	-	-	-
Oc1ccc(F)cc1-c1cc(-c2ccc3c(c2)OCCO3)n[nH]1	-	-	-	-	78.6
CCc1cccc(C)c1NC(=O)CSc1nnc(CCCOc2ccc(Cl)cc2Cl)n1C	-	-	-	-	75
CC1Sc2ccc(S(=O)(=O)CCC(=O)NC3CCCC(C)C3C)cc2NC1=O (stereo not given)	-	-	-	-	-
CC(C)[Si]1(C(C)C)OCC2OC(n3cnc4c(N)ncnc43)C(N)C2O[Si](C(C)C)(C(C)C)O1 (stereo not given)	-	-	-	-	-
COc1ccc(-c2cc(C(F)(F)F)n3nc(C(=O)Nc4c(C)n(C)n(-c5ccccc5)c4=O)c(Cl)c3n2)cc1	-	-	-	-	79
COc1ccccc1CNC(=O)c1cc(C(=O)CC(C)C)c[nH]1	-	-	-	-	-
CC(NC(=O)c1ccccc1NC(=O)CN1CCc2ccccc2C1)c1ccccc1 (stereo not given)	-	-	-	-	-
Cc1cc(C)c(NC(=O)CSc2nc3ccc(NC(=O)CSc4nnnn4-c4ccccc4)cc3s2)c(C)c1	-	-	-	-	77.0
CCc1cccc(NC(=O)C2CCCN(c3ncnc4c3nc3n4CCCCC3)C2)c1 (stereo not given)	-	-	-	-	-
O=C(NC(=S)NNC(=O)c1ccccc1O)c1ccc([N+](=O)[O-])cc1	-	-	-	-	106
COc1cc(OC)cc(-c2c(-c3cccs3)c3cc(-c4ccc5c(c4)OCCO5)ccc3n2C)c1	-	-	-	-	78
CCN1CCN(C(c2cc(OC)ccc2OC)c2nnnn2Cc2ccccc2)CC1 (stereo not given)	-	-	-	53.9	-
CN(C)C(CNc1ccc([N+](=O)[O-])cc1C#N)c1ccccc1 (stereo not given)	-	-	-	-	-
Cc1ccc(CNc2ncnc3cc(Cl)ccc23)cc1	-	-	.	-	.
CN(Cc1cccc(F)c1)C(=O)C1CC(=O)N(c2ccc3c(c2)OCCO3)C1 (stereo not given)	-	-	-	40	-
CCN(CC)CCCn1c2c(c(SCC(=O)N3CCc4ccccc43)nc1=O)CCC2	-	-	-	-	-
O=C(CN(C(=O)CNS(=O)(=O)c1ccccc1)c1ccc(F)cc1)NCc1ccco1	-	-	-	-	-
COc1ccc(C=NNC(=S)NN=Cc2ccc(OC)c(OC)c2)cc1OC	-	-	-	-	-
COc1cccc(C(=O)NNC2=C(C(=O)C(F)(F)F)CCC2)c1	-	-	-	.	113
COc1ccccc1-n1c(SCC(N)=O)nnc1-c1ccccc1	-	-	-	-	-
Cn1c(=O)oc2cc(S(=O)(=O)N3CCC(C(=O)NCc4ccccc4Cl)CC3)ccc21	-	-	-	50.3	-
CCNC(=O)NC(=O)C(C)OC(=O)[C@H](C)NS(=O)(=O)c1c(C)c(C)cc(C)c1C (stereo not given in full)	-	-	-	-	-
Cc1nc2c(c(=O)n1CCC1=CCCCC1)c1nc3ccccc3nc1n2/N=C/c1ccccc1	-	-	-	-	-
C=C(C)Cn1c(Sc2nc3ccccc3[nH]2)nc2c1c(=O)[nH]c(=O)n2C	-	-	-	35	-
COc1ccc(Cl)cc1NC(=O)c1cc(-c2ccccc2O)n[nH]1	-	-	-	-	90
Cc1ccc(S(=O)(=O)c2nc(NN(C)C)sc2Cl)cc1	-	-	-	120	-
CCOC(=O)N1CCN(C(=O)C2CCC(=O)N(Cc3ccc(Cl)cc3)C2)CC1 (stereo not given)	-	-	-	-	-
COc1ccccc1C(=O)N/N=C(\C)CC(=O)Nc1ccc(Cl)cn1	-	-	-	65	-
CC(=O)Nc1cccc(NC(=O)c2cc(-c3cccnc3)nc3ccc(Cl)cc23)c1	-	-	-	-	73
